SMILES strings stand for the structures.

Experiment [1] concerns the target T1, Mitogen-activated protein kinase kinase kinase 2 (Homo sapiens) (UniProt Q9Y2U5).
T1 sequence (whole entry): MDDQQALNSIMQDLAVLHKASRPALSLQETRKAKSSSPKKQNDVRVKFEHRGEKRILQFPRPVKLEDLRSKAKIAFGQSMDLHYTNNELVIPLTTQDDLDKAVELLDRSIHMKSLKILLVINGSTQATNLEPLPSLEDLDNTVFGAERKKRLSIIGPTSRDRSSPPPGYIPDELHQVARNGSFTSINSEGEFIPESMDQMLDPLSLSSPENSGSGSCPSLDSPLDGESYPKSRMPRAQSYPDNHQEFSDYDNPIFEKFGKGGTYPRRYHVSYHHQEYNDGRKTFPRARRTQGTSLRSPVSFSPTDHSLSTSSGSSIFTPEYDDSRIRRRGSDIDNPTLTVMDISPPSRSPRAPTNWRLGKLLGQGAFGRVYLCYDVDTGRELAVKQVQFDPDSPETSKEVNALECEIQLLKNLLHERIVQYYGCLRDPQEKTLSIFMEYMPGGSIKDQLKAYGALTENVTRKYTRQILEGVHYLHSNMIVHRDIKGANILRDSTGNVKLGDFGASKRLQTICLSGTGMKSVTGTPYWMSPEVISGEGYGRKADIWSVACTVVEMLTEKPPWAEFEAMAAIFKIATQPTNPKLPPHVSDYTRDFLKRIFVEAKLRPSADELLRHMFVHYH
Nature of the experiment: Inhibition of human recombinant MAP3K2 at 40 nM related to control ULK1.

The target of experiment [2] is T1, Mitogen-activated protein kinase kinase kinase 2 (Homo sapiens). Description: Inhibition of human recombinant MAP3K2 at 500 nM in presence of ATP by radiometric assay relative to control.
Experiment [3] deals with T2, Serine/threonine-protein kinase Sgk1 (Homo sapiens) (UniProt O00141).
T2 sequence (whole entry): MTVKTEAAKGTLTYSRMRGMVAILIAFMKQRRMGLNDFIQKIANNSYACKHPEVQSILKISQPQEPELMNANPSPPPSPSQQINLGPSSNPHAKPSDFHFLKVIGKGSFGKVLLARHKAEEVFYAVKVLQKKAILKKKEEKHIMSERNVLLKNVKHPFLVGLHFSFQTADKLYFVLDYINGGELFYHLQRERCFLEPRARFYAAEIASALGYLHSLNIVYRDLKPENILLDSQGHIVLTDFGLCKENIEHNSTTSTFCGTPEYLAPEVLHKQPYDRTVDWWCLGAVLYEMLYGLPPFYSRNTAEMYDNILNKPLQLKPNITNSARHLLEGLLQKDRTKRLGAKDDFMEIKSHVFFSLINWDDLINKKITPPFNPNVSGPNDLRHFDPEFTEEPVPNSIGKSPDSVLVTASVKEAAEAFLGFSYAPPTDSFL
Description: Inhibition of human recombinant SGK1 at 500 nM in presence of ATP by radiometric assay relative to control.

Experiment [4] deals with Activin receptor type-1-like (Homo sapiens) (UniProt P37023). Nature of the experiment: Inhibition of human recombinant ALK1 at 15 nM in presence of ATP by radiometric assay relative to control. The gist of the method: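 Panel of 327 recombinant human kinases, each assayed in vitro by radiometric activity assay in duplicate at a single inhibitor concentration per compound, chosen with reference to its ULK1 inhibition. Activity remaining was expressed as percent of vehicle control, and percent inhibition was calculated as 100 minus percent activity remaining.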
Chain of Activin receptor type-1-like (Homo sapiens) (P37023 whole entry): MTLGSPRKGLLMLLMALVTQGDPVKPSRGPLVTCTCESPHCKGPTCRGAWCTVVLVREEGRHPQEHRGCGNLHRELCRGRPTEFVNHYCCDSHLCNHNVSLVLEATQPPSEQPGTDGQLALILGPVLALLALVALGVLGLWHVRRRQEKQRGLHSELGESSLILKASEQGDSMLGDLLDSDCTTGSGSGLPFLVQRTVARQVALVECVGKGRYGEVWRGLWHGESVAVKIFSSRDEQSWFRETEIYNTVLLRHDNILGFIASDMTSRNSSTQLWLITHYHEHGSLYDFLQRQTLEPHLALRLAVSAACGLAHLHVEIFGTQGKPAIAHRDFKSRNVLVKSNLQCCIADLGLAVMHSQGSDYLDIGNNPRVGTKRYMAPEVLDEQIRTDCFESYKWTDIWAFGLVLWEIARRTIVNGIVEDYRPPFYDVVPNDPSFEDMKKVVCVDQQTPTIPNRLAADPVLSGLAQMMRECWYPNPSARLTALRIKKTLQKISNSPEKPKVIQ

Experiment [5] deals with T3, Calcium/calmodulin-dependent protein kinase type IV (Homo sapiens) (UniProt Q16566).
T3 sequence (whole entry): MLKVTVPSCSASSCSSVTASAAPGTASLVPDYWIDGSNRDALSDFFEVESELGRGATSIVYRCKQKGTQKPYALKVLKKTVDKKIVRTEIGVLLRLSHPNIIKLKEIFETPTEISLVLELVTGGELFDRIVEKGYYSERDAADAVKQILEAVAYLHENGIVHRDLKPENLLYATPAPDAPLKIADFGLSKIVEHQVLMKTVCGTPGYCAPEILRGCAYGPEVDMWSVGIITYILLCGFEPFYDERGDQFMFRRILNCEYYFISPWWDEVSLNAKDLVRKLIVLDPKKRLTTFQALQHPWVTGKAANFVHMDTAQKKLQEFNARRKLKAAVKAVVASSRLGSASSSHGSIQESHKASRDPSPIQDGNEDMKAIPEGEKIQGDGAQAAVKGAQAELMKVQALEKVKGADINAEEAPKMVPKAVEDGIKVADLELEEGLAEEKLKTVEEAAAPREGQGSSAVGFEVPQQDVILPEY
Description: Inhibition of human recombinant CaMK4 at 15 nM in presence of ATP by radiometric assay relative to control.

Experiment [6] addresses T4, Ephrin type-A receptor 8 (Homo sapiens) (UniProt P29322).
T4 sequence (whole entry): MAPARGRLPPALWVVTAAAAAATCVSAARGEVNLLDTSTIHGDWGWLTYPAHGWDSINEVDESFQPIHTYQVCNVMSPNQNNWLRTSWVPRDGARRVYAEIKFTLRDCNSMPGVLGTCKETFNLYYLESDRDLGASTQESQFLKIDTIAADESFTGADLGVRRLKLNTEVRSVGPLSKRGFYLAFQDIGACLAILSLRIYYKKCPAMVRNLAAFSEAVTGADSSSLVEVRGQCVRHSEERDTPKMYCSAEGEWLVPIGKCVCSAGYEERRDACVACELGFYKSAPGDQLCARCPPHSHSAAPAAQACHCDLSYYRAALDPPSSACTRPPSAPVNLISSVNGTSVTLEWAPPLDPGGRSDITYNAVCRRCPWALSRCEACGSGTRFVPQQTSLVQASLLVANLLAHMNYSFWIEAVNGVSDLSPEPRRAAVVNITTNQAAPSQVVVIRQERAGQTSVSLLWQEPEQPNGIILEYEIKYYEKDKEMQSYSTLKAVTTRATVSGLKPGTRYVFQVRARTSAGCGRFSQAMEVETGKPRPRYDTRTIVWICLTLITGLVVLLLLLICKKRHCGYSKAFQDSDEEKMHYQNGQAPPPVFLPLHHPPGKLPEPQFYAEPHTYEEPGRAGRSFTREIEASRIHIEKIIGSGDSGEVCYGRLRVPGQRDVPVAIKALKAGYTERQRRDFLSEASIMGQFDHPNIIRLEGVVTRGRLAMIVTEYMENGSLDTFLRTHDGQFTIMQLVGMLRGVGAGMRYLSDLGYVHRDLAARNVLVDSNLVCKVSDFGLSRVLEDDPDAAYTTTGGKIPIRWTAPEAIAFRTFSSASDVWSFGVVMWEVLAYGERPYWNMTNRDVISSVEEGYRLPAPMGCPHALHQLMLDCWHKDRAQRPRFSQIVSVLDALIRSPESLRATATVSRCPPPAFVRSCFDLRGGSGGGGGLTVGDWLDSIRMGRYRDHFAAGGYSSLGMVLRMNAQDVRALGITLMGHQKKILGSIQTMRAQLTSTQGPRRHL
Nature of the experiment: Inhibition of human recombinant EphA8 at 15 nM in presence of ATP by radiometric assay relative to control.

Experiment [7] deals with Leucine-rich repeat serine/threonine-protein kinase 2 (Homo sapiens) (UniProt Q5S007). Nature of the experiment: Inhibition of human recombinant LRRK2 at 15 nM in presence of ATP by radiometric assay relative to control.
Chain of Leucine-rich repeat serine/threonine-protein kinase 2 (Homo sapiens) (Q5S007 whole entry): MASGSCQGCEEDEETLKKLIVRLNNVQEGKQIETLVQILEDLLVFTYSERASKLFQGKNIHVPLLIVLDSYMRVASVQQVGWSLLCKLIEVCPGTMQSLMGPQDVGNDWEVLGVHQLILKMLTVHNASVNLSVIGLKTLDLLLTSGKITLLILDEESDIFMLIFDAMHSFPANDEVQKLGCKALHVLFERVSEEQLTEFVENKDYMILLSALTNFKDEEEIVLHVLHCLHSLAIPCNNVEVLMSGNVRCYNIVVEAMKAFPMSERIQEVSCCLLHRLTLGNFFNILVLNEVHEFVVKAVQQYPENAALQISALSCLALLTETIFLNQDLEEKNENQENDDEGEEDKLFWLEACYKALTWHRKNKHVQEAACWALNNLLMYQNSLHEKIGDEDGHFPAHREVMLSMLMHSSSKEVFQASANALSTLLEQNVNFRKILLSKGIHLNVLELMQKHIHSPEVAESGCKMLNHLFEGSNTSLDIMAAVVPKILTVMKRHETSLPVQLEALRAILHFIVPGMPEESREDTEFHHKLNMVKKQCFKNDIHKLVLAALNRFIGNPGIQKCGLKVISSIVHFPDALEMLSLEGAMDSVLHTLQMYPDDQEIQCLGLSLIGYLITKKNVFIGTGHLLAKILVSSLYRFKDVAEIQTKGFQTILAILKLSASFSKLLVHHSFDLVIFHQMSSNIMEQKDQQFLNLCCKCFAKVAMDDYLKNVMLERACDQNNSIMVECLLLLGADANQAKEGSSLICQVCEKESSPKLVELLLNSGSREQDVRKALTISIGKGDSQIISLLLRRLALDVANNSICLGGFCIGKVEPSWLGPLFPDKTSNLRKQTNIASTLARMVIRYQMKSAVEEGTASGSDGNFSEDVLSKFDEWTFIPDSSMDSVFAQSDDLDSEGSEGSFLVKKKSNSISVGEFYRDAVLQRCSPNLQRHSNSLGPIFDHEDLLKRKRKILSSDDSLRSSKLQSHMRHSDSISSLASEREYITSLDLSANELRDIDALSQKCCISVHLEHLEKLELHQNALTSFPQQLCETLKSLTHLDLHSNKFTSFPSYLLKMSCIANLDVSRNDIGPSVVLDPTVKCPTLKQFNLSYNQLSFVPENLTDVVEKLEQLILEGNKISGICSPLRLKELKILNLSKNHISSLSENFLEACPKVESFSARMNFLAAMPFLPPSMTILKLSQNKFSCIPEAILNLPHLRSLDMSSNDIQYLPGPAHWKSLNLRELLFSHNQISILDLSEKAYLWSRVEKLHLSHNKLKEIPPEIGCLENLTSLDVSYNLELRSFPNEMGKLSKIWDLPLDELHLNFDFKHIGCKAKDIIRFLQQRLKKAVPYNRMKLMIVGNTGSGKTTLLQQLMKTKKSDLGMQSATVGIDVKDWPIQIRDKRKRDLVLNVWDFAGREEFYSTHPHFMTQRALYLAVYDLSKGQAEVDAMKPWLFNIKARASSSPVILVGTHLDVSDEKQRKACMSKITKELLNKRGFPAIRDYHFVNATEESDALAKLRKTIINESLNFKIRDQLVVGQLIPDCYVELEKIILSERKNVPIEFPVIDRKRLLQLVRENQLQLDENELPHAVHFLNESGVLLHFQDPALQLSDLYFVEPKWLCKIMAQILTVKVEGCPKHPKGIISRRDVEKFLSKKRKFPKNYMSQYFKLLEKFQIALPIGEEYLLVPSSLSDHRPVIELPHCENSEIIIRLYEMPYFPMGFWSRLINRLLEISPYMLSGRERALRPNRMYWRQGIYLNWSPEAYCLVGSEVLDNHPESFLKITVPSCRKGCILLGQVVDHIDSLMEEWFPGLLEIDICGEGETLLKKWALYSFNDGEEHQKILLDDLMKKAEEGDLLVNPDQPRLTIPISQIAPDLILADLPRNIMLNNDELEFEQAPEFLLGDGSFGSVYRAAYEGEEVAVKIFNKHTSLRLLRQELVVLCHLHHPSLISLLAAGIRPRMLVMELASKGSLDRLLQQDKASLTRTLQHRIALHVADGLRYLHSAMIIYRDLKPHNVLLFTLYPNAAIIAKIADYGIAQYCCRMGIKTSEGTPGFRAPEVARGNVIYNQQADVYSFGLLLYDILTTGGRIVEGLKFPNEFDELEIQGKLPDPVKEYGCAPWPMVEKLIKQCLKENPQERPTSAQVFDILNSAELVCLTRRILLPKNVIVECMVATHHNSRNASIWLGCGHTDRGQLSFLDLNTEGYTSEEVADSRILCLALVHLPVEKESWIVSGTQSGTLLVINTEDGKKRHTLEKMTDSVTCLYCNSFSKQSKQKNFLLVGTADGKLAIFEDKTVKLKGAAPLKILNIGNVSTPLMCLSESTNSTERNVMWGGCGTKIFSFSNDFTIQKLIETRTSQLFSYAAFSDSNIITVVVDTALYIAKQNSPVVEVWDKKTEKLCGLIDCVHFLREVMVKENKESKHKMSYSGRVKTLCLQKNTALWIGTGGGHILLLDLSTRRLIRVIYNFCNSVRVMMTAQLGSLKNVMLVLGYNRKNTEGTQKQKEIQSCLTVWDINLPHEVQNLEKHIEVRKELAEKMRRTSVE
In experiment [8] the target is T4, Ephrin type-A receptor 8 (Homo sapiens). Description: Inhibition of human recombinant EphA8 at 15 nM related to control ULK1.

For `O=C(N[C@@H](C1CC1)C(F)(F)F)c1cc(-c2cnn3cc(-c4ccc(F)cc4)cnc23)cs1`, the fold change (FC) in experiment [1] came out at 0.

One may read the inhibition as the relative decrease from the control value, in per cent. Consider `CNC(=O)c1ccccc1Oc1nc(Nc2cc(OC)c(OC)c(OC)c2)ncc1Br`, for which the results for the inhibition in experiment [2] and in experiment [3] were 3% and 2%, respectively.

Turning to `CC(C)[C@H](NC(=O)c1cc(-c2cnn3cc(-c4ccc(OCCN5CCCCC5)cc4)cnc23)cs1)C(F)(F)F`, the inhibition in experiment [4] was 7%; in experiment [5], 0%; in experiment [6], 0%; in experiment [7], 3%. The fold change (FC) in experiment [8] stood at 0.

(Values after ChEMBL document CHEMBL5653631, “A Potent and Selective ULK1 Inhibitor Suppresses Autophagy and Sensitizes Cancer Cells to Nutrient Stress” (iScience, 2018).)
